Assay results from ChEMBL document CHEMBL1140751, “Novel sst5-selective somatostatin dicarba-analogues: synthesis and conformation-affinity relationships” (J Med Chem, 2008).
Numbered stars: 1 amine (or outer) side, 2 acyl side, 3 side chain; on linkers, the order of the positions; unused ones are H or OH. Bridge positions count the residues as written; N and C are the ends. Square brackets hold non-standard residues; d marks the D form. Peptide text beside a SMILES is read from it. Phe(Nα-(CH2)3CO) = O=C([C@H](Cc1ccccc1)N(CCCC(=O)[*:3])[*:1])[*:2]; N(2-aminoethyl)Phe = O=C([C@H](Cc1ccccc1)N(CCN[*:3])[*:1])[*:2]

Columns and labels:
[1] = target: Somatostatin receptor type 3 (Homo sapiens, UniProt P32745); test: Displacement of [125I](Leu8,D-Trp22,Tyr25)-SRIF28 from human sst3 receptor
Chain of Somatostatin receptor type 3 (P32745 whole entry): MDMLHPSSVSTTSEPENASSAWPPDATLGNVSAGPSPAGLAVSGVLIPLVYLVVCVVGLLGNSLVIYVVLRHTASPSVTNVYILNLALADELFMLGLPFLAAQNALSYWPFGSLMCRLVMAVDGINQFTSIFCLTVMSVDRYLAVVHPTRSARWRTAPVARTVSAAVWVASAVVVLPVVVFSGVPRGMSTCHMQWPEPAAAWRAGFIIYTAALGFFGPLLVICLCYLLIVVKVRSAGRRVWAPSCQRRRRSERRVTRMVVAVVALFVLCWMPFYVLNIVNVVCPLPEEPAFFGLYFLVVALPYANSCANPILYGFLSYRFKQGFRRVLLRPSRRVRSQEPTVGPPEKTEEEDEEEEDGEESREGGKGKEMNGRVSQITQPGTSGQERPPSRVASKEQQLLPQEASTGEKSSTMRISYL
Summary of the method: (§1)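 Membranes came from CHO-K1 and CCL39 cells stably expressing the human sst1–sst5 receptors. Receptor autoradiography was performed on 20 µm pellet sections mounted on slides. IC50 was derived from signal quantified by computer-assisted image processing.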

[2] = target: Somatostatin receptor type 1 (Homo sapiens, UniProt P30872); test: Displacement of [125I](Leu8,D-Trp22,Tyr25)-SRIF28 from human sst1 receptor; summary of the method: as §1
Chain of Somatostatin receptor type 1 (P30872 whole entry): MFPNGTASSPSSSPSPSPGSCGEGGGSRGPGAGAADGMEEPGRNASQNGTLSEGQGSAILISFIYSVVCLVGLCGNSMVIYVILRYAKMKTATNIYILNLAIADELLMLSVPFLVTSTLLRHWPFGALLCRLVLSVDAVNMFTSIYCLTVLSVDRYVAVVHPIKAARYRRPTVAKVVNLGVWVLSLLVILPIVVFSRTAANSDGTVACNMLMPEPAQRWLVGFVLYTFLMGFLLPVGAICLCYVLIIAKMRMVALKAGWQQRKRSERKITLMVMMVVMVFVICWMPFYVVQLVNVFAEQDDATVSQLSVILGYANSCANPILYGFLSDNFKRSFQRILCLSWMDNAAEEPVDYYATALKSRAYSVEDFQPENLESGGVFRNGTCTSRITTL

[3] = target: Somatostatin receptor type 4 (Homo sapiens, UniProt P31391); test: Displacement of [125I](Leu8,D-Trp22,Tyr25)-SRIF28 from human sst4 receptor; summary of the method: as §1
Chain of Somatostatin receptor type 4 (P31391 whole entry): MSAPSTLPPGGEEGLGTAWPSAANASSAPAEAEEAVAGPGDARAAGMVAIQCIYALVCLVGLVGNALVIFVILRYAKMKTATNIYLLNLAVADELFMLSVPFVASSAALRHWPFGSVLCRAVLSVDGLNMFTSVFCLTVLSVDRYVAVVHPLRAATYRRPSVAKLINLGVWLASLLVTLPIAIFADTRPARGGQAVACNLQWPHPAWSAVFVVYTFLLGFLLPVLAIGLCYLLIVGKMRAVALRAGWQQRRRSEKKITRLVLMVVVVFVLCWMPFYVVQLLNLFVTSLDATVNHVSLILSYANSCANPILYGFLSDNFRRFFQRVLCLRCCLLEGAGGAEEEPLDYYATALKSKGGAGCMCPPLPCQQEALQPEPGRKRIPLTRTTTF

[4] = target: Somatostatin receptor type 2 (Homo sapiens, UniProt P30874); test: Displacement of [125I](Leu8,D-Trp22,Tyr25)-SRIF28 from human sst2 receptor; summary of the method: as §1
Chain of Somatostatin receptor type 2 (P30874 whole entry): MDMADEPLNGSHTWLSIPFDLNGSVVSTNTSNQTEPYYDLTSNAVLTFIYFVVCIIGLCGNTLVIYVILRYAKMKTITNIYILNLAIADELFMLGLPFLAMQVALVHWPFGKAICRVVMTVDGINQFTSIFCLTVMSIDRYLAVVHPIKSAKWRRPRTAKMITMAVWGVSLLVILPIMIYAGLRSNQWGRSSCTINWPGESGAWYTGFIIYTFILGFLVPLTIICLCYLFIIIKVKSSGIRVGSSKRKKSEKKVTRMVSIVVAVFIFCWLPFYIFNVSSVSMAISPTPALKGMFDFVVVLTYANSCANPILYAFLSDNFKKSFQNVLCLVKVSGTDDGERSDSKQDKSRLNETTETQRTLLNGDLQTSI

[5] = target: T1, Somatostatin receptor type 5 (Homo sapiens, UniProt P35346); test: Displacement of [125I](Leu8,D-Trp22,Tyr25)-SRIF28 from human sst5 receptor; summary of the method: as §1
T1 sequence (P35346 whole entry): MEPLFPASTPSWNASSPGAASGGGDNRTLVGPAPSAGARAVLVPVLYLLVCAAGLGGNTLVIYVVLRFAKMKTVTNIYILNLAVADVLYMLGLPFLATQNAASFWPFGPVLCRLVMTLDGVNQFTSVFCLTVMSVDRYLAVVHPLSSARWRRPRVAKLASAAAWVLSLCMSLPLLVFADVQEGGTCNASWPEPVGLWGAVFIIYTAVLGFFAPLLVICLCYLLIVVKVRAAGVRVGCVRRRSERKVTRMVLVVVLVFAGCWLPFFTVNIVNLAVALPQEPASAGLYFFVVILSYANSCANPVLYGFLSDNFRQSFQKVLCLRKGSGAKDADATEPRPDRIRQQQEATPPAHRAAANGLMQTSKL

[6] = target: T1, Somatostatin receptor type 5; test: Binding affinity to sst5 receptor

IC50 [1] [nM]	IC50 [2] [nM]	IC50 [3] [nM]	IC50 [4] [nM]	IC50 [5] [nM]	IC50 [6] [nM]	SMILES
> 1000	> 1000	412	44	28		C[C@@H](O)[C@@H]1NC(=O)[C@H](CCCCN)NC(=O)[C@@H](Cc2c[nH]c3ccccc23)NC(=O)[C@H](Cc2ccccc2)NC(=O)[C@@H](NC(=O)[C@H](N)Cc2ccccc2)C/C=C\C[C@@H](C(=O)N[C@H](CO)[C@@H](C)O)NC1=O
					0.4	C[C@H](N)COC(=O)[C@H](CCCCN)NC(=O)Cc1c(-c2ccc3ccccc3c2)[nH]c2c1ccc1ccccc12
> 1000	961	141	> 1000	206		C[C@@H](O)[C@@H](CO)NC(=O)[C@@H]1C/C=C\C[C@H](NC(=O)[C@H](N)Cc2ccccc2)C(=O)N[C@@H](Cc2ccccc2)C(=O)N[C@H](Cc2c[nH]c3ccccc23)C(=O)N[C@@H](CCCCN)C(=O)N[C@@H](Cc2ccccc2)C(=O)N1
> 1000	> 1000	214	49	203		C[C@@H](O)[C@@H]1NC(=O)[C@H](CCCCN)NC(=O)[C@@H](Cc2c[nH]c3ccccc23)NC(=O)[C@H](Cc2ccccc2)NC(=O)[C@@H](NC(=O)[C@H](N)Cc2ccccc2)CCCC[C@@H](C(=O)N[C@H](CO)[C@@H](C)O)NC1=O
					67	CC(C)[C@@H]1NC(=O)[C@H](CCCCN)NC(=O)[C@@H](Cc2c[nH]c3ccccc23)NC(=O)[C@H](Cc2ccc(O)cc2)NC(=O)[C@H](Cc2ccccc2)NCCNC(=O)CCCN([C@@H](Cc2ccccc2)C(=O)N[C@H](C(N)=O)[C@@H](C)O)C1=O (H-[N(2-aminoethyl)Phe]Y[dW]KV[Phe(Nα-(CH2)3CO)]T-NH2; lactam 1-6)
